Reference: ChEMBL document CHEMBL1134794, “Discovery of inhibitors of cell adhesion molecule expression in human endothelial cells. 1. Selective inhibition of ICAM-1 and E-selectin expression” (J Med Chem, 2001)
Values after ≈ are worked out from the molar mass of the structure shown.

Key:
[1] = In vitro cellular toxicity against human umbilical vein endothelial cells (HUVEC) in MTS assay; assay type: cell-based
[2] = Area under curve against time (0-8 hr) in rat; assay type: ADME, organism-based; parameters: time < 8 hr; conditions: in vivo
Procedure, shortened: (§1)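 Rats given a single oral dose of 5 mg/kg, no intravenous arm. Plasma drug concentrations followed over time and analysed by HPLC. Values are means (±SEM, n=3).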

[3] = Half-life was measured in rat; assay type: ADME, organism-based; conditions: in vivo; procedure, shortened: as §1
[4] = Mean plasma concentration measured in rat; assay type: ADME, organism-based; procedure, shortened: as §1
[5] = Maximum time taken to reach mean plasma concentration, measured in rat; assay type: ADME, organism-based; procedure, shortened: as §1
[6] = Aqueous solubility was determined at pH 7.4; assay type: physicochemical; conditions: buffer
Procedure, shortened: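 Solubility determined in 0.05 M NaH₂PO₄ buffer at pH 7.4.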

| SMILES | IC50 [1] | also measured |
| --- | --- | --- |
| NC(=O)c1cc2c(Sc3ccccn3)cncc2s1 | > 100 µM |  |
| CCc1cc2c(SCc3ccccc3)ncnc2s1 | > 100 µM |  |
| Cc1ccc(Sc2cncc3sc(C(=N)S)cc23)cc1 | 51 µM |  |
| Cc1ccc(Sc2cncc3sccc23)cc1 | 5.8 µM |  |
| Cc1ccc(Sc2cncc3sc(C(N)=O)cc23)cc1C | > 100 µM |  |
| CCc1cc2c(Sc3nnc(C)s3)ncnc2s1 | 51 µM |  |
| Cc1ccc(Sc2cncc3sc(C(N)=O)cc23)cc1 | 152 µM | AUC at 8 h [2]: 0.131 µg·h/mL; half-life [3]: 60 min; Cmax [4]: 0.078 µg/mL; Tmax [5]: 15 min; solubility [6]: 0.4 mg/mL (≈ 1330 µM) |
| Cc1ccc(Sc2ccnc3sc(C(N)=O)cc23)cc1 | 44 µM |  |
| CCc1cc2c(Cl)ncnc2s1 | > 100 µM |  |
| Cc1cccc(Sc2cncc3sc(C(N)=O)cc23)c1 | 96 µM |  |
| Cc1ccc(Sc2cncc3sc(C(=O)NN)cc23)cc1 | 82 µM |  |
| CCc1cc2c(O)ncnc2s1 | > 100 µM |  |
| CCc1cc2c(Sc3nnc(N)s3)ncnc2s1 | 95 µM |  |
| Cc1ccc(Sc2cncc3sc(/C=N/OCC(=O)O)cc23)cc1 | 84 µM |  |
| Cc1ccc([S+]([O-])c2cncc3sc(C(N)=O)cc23)cc1 (centres undefined) |  | AUC at 8 h [2]: 1.25 µg·h/mL; Cmax [4]: 0.476 µg/mL; Tmax [5]: 25.2 min |
| Cc1ccc(Sc2cncc3sc(C(=O)O)cc23)cc1 |  | AUC at 8 h [2]: 2.95 µg·h/mL; Cmax [4]: 0.751 µg/mL; Tmax [5]: 19.8 min |
| CCc1cc2c(NCc3ccccc3)ncnc2s1 | 72 µM |  |
| NC(=O)c1cc2c(Sc3ccc(C(F)(F)F)cc3)cncc2s1 | 95 µM |  |
| Cc1ccc(Sc2cncc3sc(C(=O)NCCCN4CCOCC4)cc23)cc1 | 68 µM |  |
| Cc1ccc(Sc2cncc3sc(C(N)=O)cc23)c(C)c1 | > 10 µM |  |
